# Data published in ChEMBL document CHEMBL1139611, “Structure-activity relationships of novel endomorphin-2 analogues with N-O turns induced by alpha-aminoxy acids” (Bioorg Med Chem Lett, 2005).
# Columns and labels:
# [1] = molecular target: Delta-type opioid receptor (Rattus norvegicus, UniProt P33533); test: Inhibition of [3H]DPDPE binding to Opioid receptor delta 1 of rat brain membrane
# Summary of the method: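 Competition binding on Wistar rat brain synaptosomal P2 membranes in 50 mM Tris–HCl, pH 7.4. […] Delta sites were labelled with [3H]DPDPE (1 nM, Kd 2.75 nM) for 3 h at 25 °C. Nonspecific binding was taken with naloxone. Ki was derived by Cheng–Prusoff; values are means of ≥3 experiments.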
# [2] = molecular target: Delta-type opioid receptor (Rattus norvegicus) (UniProt P33533); test: Percent decrease of maximum binding towards Opioid receptor delta 1 in rat brain membrane using [3H]DPDPE at 10 uM concentration; type: cell membranes; parameters: scale not given: the % may be the effect or the level left
# Delta-type opioid receptor (Rattus norvegicus), sequence (P33533 whole entry): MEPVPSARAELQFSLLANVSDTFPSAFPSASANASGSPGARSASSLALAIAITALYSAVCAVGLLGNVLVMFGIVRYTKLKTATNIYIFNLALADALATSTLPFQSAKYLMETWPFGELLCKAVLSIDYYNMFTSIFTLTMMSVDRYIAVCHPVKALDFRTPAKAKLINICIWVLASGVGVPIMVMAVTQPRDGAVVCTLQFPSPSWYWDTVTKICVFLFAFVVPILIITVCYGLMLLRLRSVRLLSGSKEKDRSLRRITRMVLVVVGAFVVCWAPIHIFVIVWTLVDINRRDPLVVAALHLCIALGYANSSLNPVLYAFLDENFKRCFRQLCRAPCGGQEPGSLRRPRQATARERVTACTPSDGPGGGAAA
# Mu-type opioid receptor [3] = molecular target: T1, Mu-type opioid receptor (Rattus norvegicus, UniProt P33535); test: Inhibition of [3H]DAMGO binding to Opioid receptor mu 1 of rat brain membrane; na= No activity.
# T1 sequence (P33535 whole entry): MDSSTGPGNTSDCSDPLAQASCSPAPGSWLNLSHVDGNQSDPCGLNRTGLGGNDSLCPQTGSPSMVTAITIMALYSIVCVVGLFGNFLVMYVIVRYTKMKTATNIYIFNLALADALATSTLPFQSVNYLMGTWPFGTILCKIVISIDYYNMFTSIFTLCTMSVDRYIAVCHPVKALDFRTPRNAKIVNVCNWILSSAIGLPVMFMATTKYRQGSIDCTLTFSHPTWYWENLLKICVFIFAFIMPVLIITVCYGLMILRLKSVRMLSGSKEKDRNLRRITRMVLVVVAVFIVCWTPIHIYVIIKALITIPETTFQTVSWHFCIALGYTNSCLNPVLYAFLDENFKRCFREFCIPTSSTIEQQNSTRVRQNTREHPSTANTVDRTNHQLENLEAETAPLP
# [4] = molecular target: Delta-type opioid receptor (Rattus norvegicus) (UniProt P33533); test: Percent inhibition of [3H]DPDPE binding to Opioid receptor delta 1 of rat brain membrane at 10 uM; parameters: scale not given: the % may be the effect or the level left
# Mu-type opioid receptor [5] = molecular target: T1, Mu-type opioid receptor; test: Inhibition of [3H]DAMGO binding to Opioid receptor mu 1 of rat brain membrane
# Summary of the method: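 Rat brain synaptosomal P2 membranes from Wistar rats in 50 mM Tris-HCl, pH 7.4. […] Nonspecific binding was defined with naloxone. Ki was derived by Cheng-Prusoff. Values are means of at least three experiments.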
# [6] = molecular target: Opioid receptors; mu & delta (Rattus norvegicus) (UniProt P33533+P33535); test: Selectivity ratio of Opioid receptor delta 1 to Opioid receptor mu 1; type: protein assay
# Opioid receptors; mu & delta (Rattus norvegicus), sequence (P33533 whole entry, looked up): as the sequence (P33533 whole entry) above
# Opioid receptors; mu & delta (Rattus norvegicus), sequence (P33535 whole entry, looked up): as the sequence (P33535 whole entry) above
# [7] = molecular target: Mu-type opioid receptor (Rattus norvegicus) (UniProt P33535); test: Percent inhibition of [3H]-DAMGO binding to Opioid receptor mu 1 of rat brain membrane at 10 uM; parameters: scale not given: the % may be the effect or the level left
# Mu-type opioid receptor (Rattus norvegicus), sequence (P33535 whole entry): as above
# Delta-type opioid receptor, sequence (P33533 whole entry): as the sequence (P33533 whole entry) above
Compound,Ki [1] [µM],Activity [2] [%],Ki (Mu-type opioid receptor [3]),Activity [4] [%],Ki (Mu-type opioid receptor [5]) [µM],Selectivity [6],Activity [7] [%]
NC(=O)[C@H](Cc1ccccc1)NC(=O)[C@H](Cc1ccccc1)NC(=O)[C@H](Cc1ccccc1)NO[C@@H](N)Cc1ccc(O)cc1,> 10,30,Not Active,–,–,–,–
NC(=O)[C@H](Cc1ccccc1)NC(=O)[C@H](Cc1ccccc1)NO[C@@H]1CCCN1C(=O)[C@@H](N)Cc1ccc(O)cc1,> 10,–,–,15,0.434,> 23,–
NC(=O)[C@H](Cc1ccccc1)NC(=O)[C@@H](Cc1ccccc1)NO[C@@H]1CCCN1C(=O)[C@@H](N)Cc1ccc(O)cc1,> 10,–,–,30,0.6,> 17,–
NC(=O)[C@H](Cc1ccccc1)NC(=O)[C@H](Cc1ccccc1)NC(=O)[C@@H](Cc1ccccc1)NO[C@@H](N)Cc1ccc(O)cc1,> 10,18,–,–,> 10,–,22
NC(=O)[C@H](Cc1ccccc1)NC(=O)[C@@H](Cc1ccccc1)O/N=C/[C@@H]1CCCN1C(=O)[C@@H](N)Cc1ccc(O)cc1,37.1,–,–,–,4.04,9,–
NC(=O)[C@H](Cc1ccccc1)NC(=O)[C@H](Cc1ccccc1)O/N=C/[C@@H]1CCCN1C(=O)[C@@H](N)Cc1ccc(O)cc1,19.8,–,–,–,408,4.1,–
NC(=O)[C@H](Cc1ccccc1)NC(=O)[C@H](Cc1ccccc1)NC(=O)[C@@H]1CCN(C(=O)[C@@H](N)Cc2ccc(O)cc2)C1,8.36,–,–,–,0.00823,1020,–
